In ChEMBL document CHEMBL4400565, “Discovery of Irreversible p97 Inhibitors” (J Med Chem, 2019):
pEC50, pKi: −log10 of the molar value. Calls of active or inactive are those of the source. The calls are words filed in the database; no cut-off is given here. Where a SMILES comes first, the peptide text is derived from it. [ ]: non-standard residue; d: D form. The star is where a group is joined. Nva = CCC[C@H](N)C(=O)O; Cbz = O=C(OCc1ccccc1)*

Legend:
[1] = system: Proteasome; assay: Irreversible inhibition of proteasome in human A373 cells co-expressing US11 and HA-tagged MCH class 1 heavy chain H2A assessed as MHC class 1 heavy chain degradation at 20 uM incubated for 1 hr followed by further incubation in drug-free medium in presence of cycloheximide by Western blot analysis
[2] = system: Proteasome; assay: Inhibition of proteasome in human HEK293T cells based Ubv-GFP cells assessed as increase Ub-v-GFP accumulation at 20 uM after 4 hrs by Western blot analysis
[3] = system: Proteasome; assay: Inhibition of proteasome in human HEK293T cells stably expressing YFP delSS TCRalpha assessed as reduction in deltaSS TCRalpha-YFP degradation at 10 uM MG132 incubated overnight by Western blot analysis
[4] = system: MIA PaCa-2; assay: Antiproliferative activity against human MIAPaCa2 cells; format: functional, cell-based
[5] = biological target: T1, Transitional endoplasmic reticulum ATPase (Homo sapiens, UniProt P55072); assay: Inhibition of His-tagged p97 (unknown origin) in presence of ATP and PNP by UV-transparent microplate assay; conditions: read-out: Ki(app)
Target sequence in this assay (P55072 whole entry): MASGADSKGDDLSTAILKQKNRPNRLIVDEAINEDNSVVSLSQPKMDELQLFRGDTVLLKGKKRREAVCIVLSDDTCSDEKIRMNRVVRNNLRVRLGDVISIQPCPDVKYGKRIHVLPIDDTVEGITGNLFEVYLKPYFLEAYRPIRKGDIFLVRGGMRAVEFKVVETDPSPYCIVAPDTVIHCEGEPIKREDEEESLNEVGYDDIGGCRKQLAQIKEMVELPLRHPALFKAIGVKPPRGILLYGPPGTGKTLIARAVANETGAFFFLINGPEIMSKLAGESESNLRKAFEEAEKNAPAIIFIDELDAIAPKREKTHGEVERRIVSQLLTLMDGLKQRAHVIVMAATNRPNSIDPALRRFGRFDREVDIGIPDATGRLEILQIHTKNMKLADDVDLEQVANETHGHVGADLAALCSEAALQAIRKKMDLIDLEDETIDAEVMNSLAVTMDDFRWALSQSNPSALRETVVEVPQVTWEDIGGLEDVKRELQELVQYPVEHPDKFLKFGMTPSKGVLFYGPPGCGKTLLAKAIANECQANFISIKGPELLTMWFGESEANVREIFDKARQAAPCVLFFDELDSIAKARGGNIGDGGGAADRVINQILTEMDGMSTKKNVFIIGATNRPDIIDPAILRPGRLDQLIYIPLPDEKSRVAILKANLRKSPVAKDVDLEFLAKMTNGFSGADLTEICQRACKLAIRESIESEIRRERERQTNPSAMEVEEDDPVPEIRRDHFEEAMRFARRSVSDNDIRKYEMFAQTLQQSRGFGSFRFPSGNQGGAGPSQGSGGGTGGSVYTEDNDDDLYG

[6] = system: Transitional endoplasmic reticulum ATPase (Homo sapiens), P55072 [UNDEFINED MUTATION]; assay: Reversible inhibition of His-tagged p97 C552A mutant (unknown origin) using PNP as substrate assessed as activity recovered at 3200 nM after 2 hrs by dialysis relative to control; parameters: scale not given: the % may be the effect or the level left
[7] = biological target: T1, Transitional endoplasmic reticulum ATPase; assay: Reversible inhibition of His-tagged p97 (unknown origin) using PNP as substrate assessed as activity recovered at 3200 nM after 2 hrs by dialysis relative to control; parameters: scale not given: the % may be the effect or the level left
Target sequence in this assay (P55072 2-806 limits assumed): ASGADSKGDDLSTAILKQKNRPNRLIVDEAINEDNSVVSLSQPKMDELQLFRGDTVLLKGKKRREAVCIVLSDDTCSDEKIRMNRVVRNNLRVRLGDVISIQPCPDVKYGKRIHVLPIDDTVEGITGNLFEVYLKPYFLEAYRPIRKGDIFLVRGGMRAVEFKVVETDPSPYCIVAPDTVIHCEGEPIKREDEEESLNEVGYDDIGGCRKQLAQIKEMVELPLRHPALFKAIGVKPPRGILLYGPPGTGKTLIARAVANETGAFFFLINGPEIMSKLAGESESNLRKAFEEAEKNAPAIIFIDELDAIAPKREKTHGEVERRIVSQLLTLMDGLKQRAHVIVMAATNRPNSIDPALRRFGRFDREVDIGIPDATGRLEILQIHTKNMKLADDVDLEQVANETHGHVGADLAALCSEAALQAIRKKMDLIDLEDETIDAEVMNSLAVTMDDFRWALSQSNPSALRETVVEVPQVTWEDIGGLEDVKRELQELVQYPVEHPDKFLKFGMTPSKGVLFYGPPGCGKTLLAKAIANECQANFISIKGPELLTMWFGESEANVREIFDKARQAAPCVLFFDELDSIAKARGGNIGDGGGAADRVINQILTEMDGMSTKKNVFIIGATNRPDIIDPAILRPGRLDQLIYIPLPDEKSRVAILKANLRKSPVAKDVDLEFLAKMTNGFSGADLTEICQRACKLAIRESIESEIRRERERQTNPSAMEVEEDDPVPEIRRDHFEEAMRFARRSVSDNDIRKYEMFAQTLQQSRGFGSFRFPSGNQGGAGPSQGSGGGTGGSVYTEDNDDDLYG

[8] = GSH reactivity in PBS buffer assessed as half life at 1 uM after presence of GSH by LC-MS/MS analysis; format: physicochemical; conditions: PBS buffer with GSH
Outline: (§1)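 Compound at 1 μM incubated at 37 °C with 5 mM GSH plus a stable internal standard in 0.1 M potassium phosphate, pH 7.4, 10% acetonitrile. Reaction started by GSH addition. GSH conjugate formation checked at the end of incubation.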

[9] = biological target: T1, Transitional endoplasmic reticulum ATPase; assay: Irreversible inhibition of p97 ATPase activity in human HEK293T cells based Ubv-GFP cells assessed as increase Ub-v-GFP accumulation at 2 uM incubated for 4 hrs by Western blot analysis; format: cell-based
Outline: (§2)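 Ub-v-GFP reporter cells (HEK293T-based, 3 × 10⁵) seeded on poly-D-lysine-coated wells and grown overnight. Inhibitor added at 2 μM and kept 4 h at 37 °C (scheme A), or removed after 1 h, cells washed once with PBS, then 3 h in drug-free medium (scheme B). Whole-cell Laemmli extracts immunoblotted for Ub-v-GFP, with anti-p97 as loading control.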
Target sequence in this assay (P55072 2-806 limits assumed): as above

[10] = biological target: T1, Transitional endoplasmic reticulum ATPase; assay: Inhibition of p97 ATPase activity in human HEK293T cells based Ubv-GFP cells assessed as increase Ub-v-GFP accumulation at 2 uM after 4 hrs by Western blot analysis; format: cell-based; outline: as §2
Target sequence in this assay (P55072 2-806 limits assumed): as above

[11] = GSH reactivity in PBS buffer assessed as GSH adduct formation at 1 uM after presence of GSH by LC-MS/MS analysis; format: physicochemical; outline: as §1
[12] = biological target: T1, Transitional endoplasmic reticulum ATPase; assay: Irreversible inhibition of p97 ATPase activity in human HEK293T cells based Ubv-GFP cells assessed as increase Ub-v-GFP accumulation at 2 uM incubated for 1 hr followed by culturing in drug-free medium for additional 3 hrs by Western blot analysis; format: cell-based; outline: as §2
Target sequence in this assay (P55072 2-806 limits assumed): as above

[13] = biological target: T1, Transitional endoplasmic reticulum ATPase; assay: Irreversible inhibition of His-tagged p97 (unknown origin) using PNP as substrate assessed as activity recovered at 780 nM after 2 hrs by dialysis relative to control; parameters: scale not given: the % may be the effect or the level left
Target sequence in this assay (P55072 2-806 limits assumed): as above

[14] = species: Homo sapiens; assay: Irreversible inhibition of His-tagged p97 delta N mutant (unknown origin) using PNP as substrate assessed as activity recovered at 780 nM after 2 hrs by dialysis relative to control; parameters: scale not given: the % may be the effect or the level left
[15] = system: Transitional endoplasmic reticulum ATPase (Homo sapiens), P55072 [UNDEFINED MUTATION]; assay: Irreversible inhibition of His-tagged p97 C552A mutant (unknown origin) using PNP as substrate assessed as activity recovered at 780 nM after 2 hrs by dialysis relative to control; parameters: scale not given: the % may be the effect or the level left
[16] = biological target: T1, Transitional endoplasmic reticulum ATPase; assay: Inhibition of p97 in human A373 cells co-expressing US11 and HA-tagged MCH class 1 heavy chain H2A assessed as MHC class 1 heavy chain accumulation at 2 uM after 1 hr by Western blot analysis; format: cell-based
Target sequence in this assay (P55072 2-806 limits assumed): as above

[17] = biological target: T1, Transitional endoplasmic reticulum ATPase; assay: Irreversible inhibition of p97 in human A373 cells co-expressing US11 and HA-tagged MCH class 1 heavy chain H2A assessed as MHC class 1 heavy chain degradation at 2 uM incubated for 1 hr followed by further incubation in drug-free medium in presence of cycloheximide by Western blot analysis
[18] = biological target: T1, Transitional endoplasmic reticulum ATPase; assay: Noncompetitive inhibition of p97 (unknown origin) using increasing concentration of ATP preincubated for 10 mins followed by ATP addition and measured after 2 hrs by UV-based two-step endpoint assay
[19] = system: Proteasome; assay: Inhibition of proteasome in human HEK293T cells stably expressing YFP delSS TCRalpha assessed as reduction in deltaSS TCRalpha-YFP degradation at 2 uM MG132 incubated overnight by Western blot analysis
[20] = system: Proteasome; assay: Irreversible inhibition of proteasome in human HEK293T cells based Ubv-GFP cells assessed as increase Ub-v-GFP accumulation at 20 uM incubated for 1 hr followed by culturing in drug-free medium for additional 3 hrs by Western blot analysis
[21] = system: Proteasome; assay: Irreversible inhibition of proteasome in human HEK293T cells based Ubv-GFP cells assessed as increase Ub-v-GFP accumulation at 20 uM after 4 hrs by Western blot analysis
Outline: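 Ub-v-GFP reporter cells (HEK293T-based, stably expressing this short-lived proteasome substrate) seeded at 3 × 10⁵ per well on poly-D-lysine, grown overnight, then exposed to MG132 for 4 h at 37 °C. Whole-cell extracts in Laemmli buffer were run on SDS-PAGE and immunoblotted for Ub-v-GFP, with anti-p97 as loading control.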

[22] = biological target: T1, Transitional endoplasmic reticulum ATPase; assay: Reversible inhibition of p97 in human A373 cells co-expressing US11 and HA-tagged MCH class 1 heavy chain H2A assessed as half life for MHC class 1 heavy chain degradation at 2 uM incubated for 1 hr followed by further incubation in drug-free medium in presence of cycloheximide by Western blot analysis; format: cell-based
Outline: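 They were then moved to inhibitor-free medium containing cycloheximide (50 μg/mL) and sampled at set time points. Lysates were immunoblotted for heavy chain turnover.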

Sequence of Transitional endoplasmic reticulum ATPase (Homo sapiens), P55072 [UNDEFINED MUTATION] (P55072 whole entry, looked up, stated change not applied): as the sequence (P55072 whole entry) above

## CC(C)C[C@@H](C=O)NC(=O)[C@H](CC(C)C)NC(=O)[C@H](CC(C)C)NC(=O)OCc1ccccc1 (Cbz-Leu-Leu-Leu-aldehyde)
[1]
  inhibition: Active
[2]
  inhibition: Active
[3]
  inhibition: Active

## C#CC(=O)Nc1cccc2c1cc(C)n2-c1nc2c(c(NCc3ccccc3)n1)COCC2
[4]
  pEC50: 7.10
[5]
  pKi: 7.48

## COc1cccc2c(NCc3ccccc3)nc(-n3c(N)nc4ccccc43)nc12
[6]
  Activity: 100%
[7]
  Activity: 82%

## CC#CCNC(=O)c1cccc2c1cc(C)n2-c1nc2c(c(NCc3ccccc3)n1)COCC2
[8]
  half-life at 1 µM: > 24 h
[9]
  inhibition: Active
[10]
  inhibition: Active
[4]
  pEC50: 6.28
[5]
  pKi: 7.37
[11]
  Activity: Not Active

## Cc1cc2c(C(=O)NCC#N)cccc2n1-c1nc2c(c(NCc3ccccc3)n1)CCCC2
[10]
  inhibition: Active
[4]
  pEC50: 6.33
[5]
  pKi: 7.55

## CC#CC(=O)Nc1cccc2c1cc(C)n2-c1nc2c(c(NCc3ccccc3)n1)COCC2
[4]
  pEC50: 6.22
[5]
  pKi: 7.49

## CCCC#CC(=O)Nc1cccc2c1cc(C)n2-c1nc2c(c(NCc3ccccc3)n1)CCCC2
[10]
  inhibition: Active
[4]
  pEC50: 5.80
[5]
  pKi: 7.57

## Cc1cc2c(C(=O)NCCC#N)cccc2n1-c1nc2c(c(NCc3ccccc3)n1)CCCC2
[10]
  inhibition: Active
[4]
  pEC50: 6.29
[5]
  pKi: 7.62

## CCC#CC(=O)Nc1cccc2c1cc(C)n2-c1nc2c(c(NCc3ccccc3)n1)CCCC2
[10]
  inhibition: Active
[4]
  pEC50: 6.33
[5]
  pKi: 7.37

## CC#CC(=O)Nc1cccc2c1cc(C)n2-c1nc2c(c(NCc3ccccc3)n1)CCCC2
[12]
  inhibition: Active
[9]
  inhibition: Active
[13]
  Activity: 3%
[10]
  inhibition: Active
[14]
  Activity: 0%
[4]
  pEC50: 6.36
[15]
  Activity: 6%
[5]
  pKi: 7.48
[16]
  inhibition: Active
[17]
  inhibition: Active
[18]
  inhibition: Active
[19]
  inhibition: inactive

## CCCNC(=O)c1cccc2c1cc(C)n2-c1nc2c(c(NCc3ccccc3)n1)CCCC2
[4]
  pEC50: 6.22
[5]
  pKi: 7.39

## Cc1cc2c(C(N)=O)cccc2n1-c1nc2c(c(NCc3ccccc3)n1)CCCC2
[10]
  inhibition: Active
[4]
  pEC50: 6.89
[5]
  pKi: 7.54

## CCC[C@@H](C=O)NC(=O)[C@H](CC(C)C)NC(=O)[C@H](CC(C)C)NC(=O)OCc1ccccc1 (Cbz-Leu-Leu-[Nva]-aldehyde)
[20]
  inhibition: Active
[21]
  inhibition: Active

## C#CCNC(=O)c1cccc2c1cc(C)n2-c1nc2c(c(NCc3ccccc3)n1)CCCC2
[9]
  inhibition: Active
[10]
  inhibition: Active
[4]
  pEC50: 6.33
[5]
  pKi: 7.51

## C=CC(=O)Nc1cccc2c1cc(C)n2-c1nc2c(c(NCc3ccccc3)n1)COCC2
[4]
  pEC50: 6.06
[5]
  pKi: 7.58

## C#CCNC(=O)c1cccc2c1cc(C)n2-c1nc2c(c(NCc3ccccc3)n1)COCC2
[9]
  inhibition: Active
[10]
  inhibition: Active
[4]
  pEC50: 5.97
[5]
  pKi: 7.73

## CCC(=O)Nc1cccc2c1cc(C)n2-c1nc2c(c(NCc3ccccc3)n1)CCCC2
[10]
  inhibition: Active
[4]
  pEC50: 6.00
[5]
  pKi: 7.68

## C#CC(=O)Nc1cccc2c1cc(C)n2-c1nc2c(c(NCc3ccccc3)n1)CCCC2
[4]
  pEC50: 6.88
[5]
  pKi: 7.42

## C#CCCNC(=O)c1cccc2c1cc(C)n2-c1nc2c(c(NCc3ccccc3)n1)CCCC2
[10]
  inhibition: Active
[4]
  pEC50: 5.85
[5]
  pKi: 7.61

## Cc1cc(OCc2nnc(SC3CCCC3)n2-c2cccnc2)ccc1-c1ccc(S(C)(=O)=O)cc1
[22]
  T1/2: < 1 h
[16]
  inhibition: Active
[19]
  inhibition: inactive

## CC#CCNC(=O)c1cccc2c1cc(C)n2-c1nc2c(c(NCc3ccccc3)n1)CCCC2
[8]
  half-life at 1 µM: > 24 h
[9]
  inhibition: Active
[10]
  inhibition: Active
[4]
  pEC50: 6.14
[5]
  pKi: 7.43
[11]
  Activity: Not Active
